Experimental data from different studies.
Each line is one published result; the experiments were not run side by side.
Target: Calcium/calmodulin-dependent protein kinase kinase 2 (CAMKK2, Homo sapiens, UniProt Q96RR4)

| SMILES | effect on | action | technique | concentration | measurement | value |
| --- | --- | --- | --- | --- | --- | --- |
| CS(=O)(=O)CCNCc1ccc(-c2ccc3ncnc(Nc4ccc(OCc5cccc(F)c5)c(Cl)c4)c3c2)o1 | cell-free assay |  |  | 0.5 µM | remaining signal | 101% |
| Oc1cccc(-c2nc(N3CCOCC3)c3oc4ncccc4c3n2)c1 | enzyme activity | inhibitor |  | 10 µM | remaining activity | 114% |
| CCS(=O)(=O)c1cc2cc(C[C@@](O)(CC(C)(C)c3ccc(F)cc3C(N)=O)C(F)(F)F)[nH]c2cn1 | cell-free assay |  | competition with immobilised ligand | 1 µM | remaining binding | 56% |
| Cc1cnc(NC2CCOCC2)nc1-n1cnc(C(=O)NC(CN)c2cc(F)cc(Cl)c2)c1 (centres unmarked) | enzyme activity | inhibitor | radiometric | 1 µM | remaining activity | 81% |
| O=C(Nc1cnn(-c2csc(C(=O)NC3COC3)c2)c1)Nc1c(F)cccc1Cl | enzyme activity | inhibitor |  | 5 µM | remaining activity | 81% |
| COc1cc(Nc2cnc(C#N)c(O[C@H](C)CN(C)C)n2)ncc1-c1cnn(C)c1 | enzyme activity | inhibitor | radiometric | 10 µM | remaining activity | 71% |
| CNC(=O)c1cc(Oc2ccc(NC(=O)Nc3ccc(Cl)c(C(F)(F)F)c3)cc2)ccn1 | cell-free assay |  |  | 0.5 µM | remaining signal | 103% |
| COc1cc2nccc(Oc3ccc(NC(=O)Nc4ccc(F)cc4F)c(F)c3)c2cc1OC | thermal stability |  | DSF | 10 µM | ΔTm | 5 to 10 °C |
| COc1ccc2c(c1)O[C@H](c1ccc(OC)c(OC)c1)C[C@@H]2NC(=O)C1(c2ccc3c(c2)OC(F)(F)O3)CC1 | cell-free assay |  | competition with immobilised ligand | 1 µM | remaining binding | 100% |
| FC(F)(F)Oc1cccc(-c2cnc3ccc(-c4ccncc4)nn23)c1 | enzyme activity | inhibitor | radiometric | 1 µM | activity vs control | 59% |
| CN(C)c1nccc(-c2cnc3ncccn23)n1 | binding |  |  | 1 µM | remaining binding | 100% |
| CC(C)(C)C(=O)c1sc(NC2CCCCC2)nc1N | enzyme activity | inhibitor |  | 10 µM | remaining activity | 83% |
| Cc1ccc(C(=O)NCc2ccsc2)cc1C#Cc1cn(C(C)C)c2ncnc(N)c12 | enzyme activity | inhibitor |  | 1 µM | activity vs control | 110% |
| O=C(Nc1ccc(Oc2ccc(F)cc2)cc1)N1CCc2ncccc2[C@H]1c1ccc(F)cc1 | cell-free assay |  | competition with immobilised ligand | 1 µM | remaining binding | 100% |
| O=C(CSc1nc2nccnc2c(=O)n1CCc1ccccc1)Nc1nccs1 | enzyme activity | inhibitor |  | 10 µM | inhibition | 5% |
| CC(C)(C)c1nc(-c2cccc(NS(=O)(=O)c3c(F)cccc3F)c2F)c(-c2ccnc(N)n2)s1 | enzyme activity | inhibitor | radiometric | 1 µM | remaining activity | 113% |
| c1ccc(CNc2nc(N3CCOc4ccccc43)nc3c2CCCC3)cc1 | target engagement in cells | inhibitor | chemoproteomics | 20 mM | inhibition | 0.1% |
| O=C(O)c1cc(-c2ccc(C3CCNCC3)cc2)c2ccc(-c3ccc(C(F)(F)F)cc3)cc2c1 | cell-free assay |  | competition with immobilised ligand | 1 µM | remaining binding | 100% |
| CC(C)(O)[C@H]1CC[C@H](Nc2ccc3ncc(-c4cccc(C(F)(F)F)c4)n3n2)CC1 | enzyme activity | inhibitor |  | 1 µM | remaining activity | 96.9% |
| Cc1noc([C@H]2C[C@@H](c3ccc(C(F)(F)F)cc3)CN(C(=O)N3CCS(=O)(=O)C3)C2)n1 | cell-free assay |  | competition with immobilised ligand | 1 µM | remaining binding | 100% |
| Cn1c2c(c3ccc(Cl)c(Cl)c31)C(C#N)C1(CCCC1)NC2=O (centres unmarked) | thermal stability |  | DSF | 10 µM | ΔTm | 0.3 °C |
| CC(=O)Nc1c(C(C)=O)c(=O)n(C)c2nc(-c3ccc(Cl)cc3Cl)c(-c3ccc(Cl)cc3)cc12 | cell-free assay |  | competition with immobilised ligand | 1 µM | remaining binding | 100% |
| Nc1ncnc2occ(-c3ccc(NC(=O)Nc4cc(C(F)(F)F)ccc4F)cc3)c12 | cell-free assay | inhibitor |  | 20 µM | remaining signal | 24% |
| O=C(O)c1ccc2c3c1cccc3c(=O)n1c3ccccc3nc21 | cell-free assay |  |  | 0.5 µM | remaining signal | 7.88% |
| CN1CC(Oc2cnc(C#N)cc2-c2ccn3nc(NC(=O)C4CC4)cc3c2)C1 | enzyme activity | inhibitor |  | 1 µM | inhibition | 5% |
| Cn1c2c(Cl)c(Cl)ccc2c2cc[nH]c(=O)c21 | thermal stability |  | DSF | 10 µM | ΔTm | 0.6 °C |
| CS(=O)(=O)c1cc(C2(NC(=O)c3cncc4c3cnn4-c3ccc(F)cc3)CC2)ccn1 | cell-free assay |  | competition with immobilised ligand | 1 µM | remaining binding | 75% |
| CCC1(CC)NC(=O)c2c(c3ccc(Cl)c(Cl)c3n2C)C1C#N (centres unmarked) | thermal stability |  | DSF | 10 µM | ΔTm | 0.3 °C |
| CCc1ccccc1C(=O)Nc1n[nH]c2c(C)c(F)c(C3C(C#N)=C(C)N(C)C(C)=C3C#N)cc12 | cell-free assay |  | competition with immobilised ligand | 1 µM | remaining binding | 95% |
